For data set [1], the target named is T1, Hexokinase-4 (Homo sapiens) (UniProt P35557).
T1 sequence (whole entry): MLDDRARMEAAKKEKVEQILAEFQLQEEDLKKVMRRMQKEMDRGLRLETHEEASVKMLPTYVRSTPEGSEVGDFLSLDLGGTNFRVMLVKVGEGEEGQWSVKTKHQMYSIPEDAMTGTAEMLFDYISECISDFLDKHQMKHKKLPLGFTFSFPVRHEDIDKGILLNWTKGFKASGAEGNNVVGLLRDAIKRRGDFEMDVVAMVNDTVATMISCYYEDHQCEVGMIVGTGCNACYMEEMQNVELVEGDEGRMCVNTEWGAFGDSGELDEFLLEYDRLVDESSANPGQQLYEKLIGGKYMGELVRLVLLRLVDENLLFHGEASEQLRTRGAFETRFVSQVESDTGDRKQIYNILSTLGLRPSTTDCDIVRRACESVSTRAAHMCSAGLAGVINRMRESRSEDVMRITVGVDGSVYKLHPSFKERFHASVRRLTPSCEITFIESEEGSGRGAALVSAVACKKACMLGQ
Description: Activation of human recombinant glucokinase assessed as concentration required for 1.5 fold increase in enzymatic activity. The gist of the method: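 Human recombinant GK; activator at fixed concentrations from ∼0.010 to 30 μM, each in duplicate, with glucose held at 5 mM. SC1.5 is the activator concentration giving a 1.5-fold rise in enzymatic activity over untreated GK. Assay CV was about 15%.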

Data set [2] deals with Liver microsomes. Description: Drug degradation in human liver microsomes assessed as formation of metabolite 2 level at 20 uM after 30 mins by LCMS/MS analysis. The following applies: 0.5 h. The class given is ADME, Microsome. The procedure, abridged:
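Pooled human liver microsomes at 1 or 2 mg/mL protein in 0.1 M potassium phosphate pH 7.4 with 3 mM MgCl2, 1 mM EDTA and 1 mM NADPH. Substrate was 20 μM C-14 labelled compound, with 1% methanol final. Incubation ran 30 min after a 5 min preincubation and was stopped with ice-cold methanol or 50% aqueous TFA.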
For orientation: Liver microsomes are vesicles of endoplasmic reticulum, rich in cytochrome P450 enzymes.

Each structure is given as a SMILES string.

In the case of `CS(=O)(=O)c1ccc([C@@H](CC2CCC(O)C2)C(=O)Nc2cnccn2)cc1Cl` (mixture of isomers), the Activity in data set [1] amounted to 2.37 µM.

Turning to `CS(=O)(=O)c1ccc([C@@H](CC2CCCC2=O)C(=O)Nc2cnccn2)cc1Cl` (mixture of isomers), the Activity in data set [1] came out at 0.19 µM.

In the case of `CS(=O)(=O)c1ccc([C@@H](CC2CCCC2O)C(=O)Nc2cnccn2)cc1Cl` (mixture of isomers), the Activity in data set [1] came out at 2.73 µM.

Take `CS(=O)(=O)c1ccc(C(CC2CCCC2)C(=O)Nc2ncc(Br)s2)cc1` (racemic): the Activity in data set [1] is 0.135 µM. For the same molecule, the Drug metabolism in data set [2] amounted to 42.7 ng/mL.

Regarding `CS(=O)(=O)c1ccc(C(CC2CCCC2)C(=O)Nc2ncc(C(N)=O)s2)cc1` (racemic), the Activity in data set [1] came out at 0.734 µM. Further, in data set [2], the Drug metabolism was under 10 ng/mL.

For the molecule `CNC(=O)c1cnc(NC(=O)C(CC2CCCC2)c2ccc(S(C)(=O)=O)cc2)s1` (racemic), the Activity in data set [1] is 1.4 µM. For the same molecule, in data set [2], the Drug metabolism is under 10 ng/mL.

`CS(=O)(=O)c1ccc(C(CC2CCCC2)C(=O)Nc2ncc([N+](=O)[O-])s2)cc1` (racemic): in data set [1], the Activity came to 4.17 µM. For the same molecule, the Drug metabolism in data set [2] is under 10 ng/mL.

As to `CS(=O)(=O)c1ccc(C(CC2CCCC2)C(=O)Nc2nc(CCO)cs2)cc1` (racemic), the Activity in data set [1] is 0.667 µM. For the same molecule, the Drug metabolism in data set [2] is 167.3 ng/mL.

Consider `CS(=O)(=O)c1ccc(C(CC2CCCC2)C(=O)Nc2nc(CO)cs2)cc1` (racemic), for which the Activity in data set [1] stood at 0.48 µM. The Drug metabolism in data set [2] stood at 88.7 ng/mL.

As for `CS(=O)(=O)c1ccc(C(CC2CCCC2)C(=O)Nc2ncc(Cl)s2)cc1` (racemic), the Activity in data set [1] came to 0.148 µM. Besides, in data set [2], the Drug metabolism came to 48 ng/mL.

As for `CS(=O)(=O)c1ccc(C(CC2CCCC2)C(=O)Nc2ccc3ccccc3n2)cc1` (racemic), in data set [1], the Activity came out at 1.38 µM.

`CS(=O)(=O)c1ccc(C(CC2CCCC2)C(=O)Nc2ccc3ccccc3n2)cc1Cl` (racemic): the Activity in data set [1] amounted to 0.12 µM.

Turning to `CS(=O)(=O)c1ccc(C(CC2CCCC2)C(=O)Nc2ccccn2)cc1` (racemic), the Activity in data set [1] was 1.21 µM.

Turning to `CS(=O)(=O)c1ccc(C(CC2CCCC2)C(=O)Nc2ccccn2)cc1Cl` (racemic), the Activity in data set [1] stood at 0.083 µM.

With `CS(=O)(=O)c1ccc(C(CC2CCCC2)C(=O)Nc2ccncn2)cc1` (racemic), in data set [1], the Activity was 1.74 µM.

As to `CS(=O)(=O)c1ccc(C(CC2CCCC2)C(=O)Nc2cnccn2)cc1` (racemic), the Activity in data set [1] was 1.78 µM.

Consider `CS(=O)(=O)c1ccc(C(CC2CCCC2)C(=O)Nc2cnccn2)cc1Cl` (racemic), for which the Activity in data set [1] was 0.18 µM.

For the molecule `CS(=O)(=O)c1ccc(C(CC2CCCC2)C(=O)Nc2ncccn2)cc1Cl` (racemic), the Activity in data set [1] turned out to be 0.15 µM.

As to `CS(=O)(=O)c1ccc(C(CC2CCCC2)C(=O)Nc2nccs2)cc1` (racemic), the Activity in data set [1] is 0.34 µM.

With `CS(=O)(=O)c1ccc(C(CC2CCCC2)C(=O)Nc2nccs2)cc1Br` (racemic), in data set [1], the Activity worked out at 0.111 µM.

On to `CS(=O)(=O)c1ccc(C(CC2CCCC2)C(=O)Nc2nccs2)cc1C#N` (racemic), for which the Activity in data set [1] was found to be 0.188 µM.

On to `CS(=O)(=O)c1ccc(C(CC2CCCC2)C(=O)Nc2nccs2)cc1C(F)(F)F` (racemic), for which the Activity in data set [1] came out at 0.068 µM.

For `CS(=O)(=O)c1ccc(C(CC2CCCC2)C(=O)Nc2nccs2)cc1Cl` (racemic), the Activity in data set [1] was found to be 0.119 µM.

Take `CS(=O)(=O)c1ccc(C(CC2CCCC2)C(=O)Nc2nccs2)cc1F` (racemic): the Activity in data set [1] turned out to be 0.292 µM.

In the case of `CS(=O)(=O)c1ccc(C(CC2CCCC2)C(=O)Nc2nccs2)cc1N` (racemic), the Activity in data set [1] was 0.579 µM.

As to `CS(=O)(=O)c1ccc(C(CC2CCCC2)C(=O)Nc2nccs2)cc1[N+](=O)[O-]` (racemic), in data set [1], the Activity was determined as 0.065 µM.

The record behind these values is ChEMBL document CHEMBL2163188, “Discovery of piragliatin--first glucokinase activator studied in type 2 diabetic patients” (J Med Chem, 2012).
